Screening data from PubChem BioAssay.
NF-kB expr up = raises NF-kB expression in human neuronal cells; AID 1239; fold change at 12.5 µM; 190,000 tested, 1.6% active; NF-kB reporter expression; active compounds read high; in the data active means fold change above about 3.3
STAT1 activator = activators of IFN-gamma induced STAT1 signaling | 200,000 tested, 2.6% active | NIH 3T3 STAT1-luciferase reporter, luminescence; 100% = IFN-gamma alone, no compound | activation (% of control), % at 5.5 µM;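 active means activation above the screen-wide mean activation plus 3 SD, cut at about 130% in these data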;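 further: raw ratio to IFN-gamma control signal so 100% means no change and 0% no light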
STAT3 inh = reduces IL-6 driven STAT3 reporter signal; U3A cells, IL-6 STAT3-luciferase reporter, luminescence; host cell line lacks STAT1; inhibition, % at 5.5 µM; 190,000 tested, 0.89% active; AID 862;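 active means inhibition above the mean inhibition across all screened compounds plus 3 SD, cut at about 44% in these data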;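 further: 0% = DMSO only wells and 100% = 100 µM nifuroxazide control wells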
STAT3 act = increases IL-6 driven STAT3 reporter signal. U3A cells, IL-6 STAT3-luciferase reporter, luminescence; 100% = signal with IL-6 EC80 alone. activation (% of control), % at 5.6 µM. 190,000 tested, 0.91% active. AID 871;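 active means activation above the screen-wide mean of compound activation plus 3 SD, cut at about 130% in these data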;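 further: 0% = background luminescence of wells with medium and substrate only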
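Material: STAT3-luciferase reporter U3A cells. Controls: IL-6-treated wells, 100% activation. Read-out: % activation versus median of IL-6-stimulated wells. Probe or stimulus: IL-6 stimulus at 33 ng/mL final. Timing: compound 1 h, then IL-6 6 h at 37 °C. Signal: reporter luminescence signal.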
APP 5'UTR act = activates APP 5'UTR luciferase reporter | activation, % at 2 µM | 190,000 tested, 1% active | SH-SY5Y APP 5'UTR luciferase reporter, luminescence; zero percent = DMSO vehicle wells;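 active means activation above a set limit, based on mean plus 3 SD of controls, cut at about 140% in these data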
STAT1 blocker = STAT1 signaling inhibition. NIH 3T3 STAT1-luciferase reporter, IFN-gamma, luminescence. inhibition, % at 5.5 µM. 200,000 tested, 0.35% active. AID 920;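 active means inhibition above a set limit, the mean inhibition across all tested compounds plus 3 SD, cut at about 34% in these data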;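 further: 0% = IFN-gamma with DMSO and 100% = IFN-gamma with 300 µM nifuroxazide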
The depositor's hits bear a star; . = no result shown. Most compounds without a hit are left out; they make up all but 4.9% or so of the library.

SMILES | NF-kB expr up | STAT1 activator | STAT3 inh | STAT3 act | APP 5'UTR act | STAT1 blocker
O=C(CN1C(=O)CCC1=O)Nc1nc(-c2nc3ccccc3s2)cs1 | 1.18 | 131.4* | -0.1 | 100.2 | 51.8 | -32.5
Cc1onc(-c2c(F)cccc2Cl)c1C(=O)NC(=S)NCc1cccnc1 | 0.91 | 104.1 | 19.1 | 89.9 | 9.9 | -4.5
O=C(NCCCn1ccnc1)c1cc2c(ccc3ccccc32)o1 | 1.38 | 87.4 | 13.5 | 89.8 | -4.6 | 12.1
O=C(COC(=O)C12CC3CC(CC(C3)C1)C2)NCCc1ccccc1 | 1.25 | 99.6 | 0.2 | 100.0 | 10.6 | 0.4
Cn1c(-c2ccc3ccccc3n2)nc2cnccc21 | 2.05 | 133.0* | -1.5 | 110.2 | 108.8 | -36.2
Cc1ccc(-n2ncc3c(NCc4ccco4)ncnc32)c(C)c1 | 1.14 | 106.3 | -1.3 | 100.4 | 14.6 | -9.8
COc1ccc(C2=NOC(CNC(N)=S)C2)cc1 (configuration not stated) | 4.29* | 105.9 | 22.4 | 83.4 | 115.0 | -7.9
COc1ccccc1NC(=O)CN1CC(=O)Nc2ccccc21 | 0.93 | 85.8 | -33.7 | 134.1* | -2.6 | 15.0
CCc1nnc(NC(=O)c2csc3c2CCC(C)C3)s1 (configuration not stated) | 1.14 | 97.3 | 0.0 | 105.2 | 145.2* | 2.8
CCc1cccc2c(C(=O)COC(=O)c3ccccc3)c[nH]c12 | 3.21 | 143.0* | -11.9 | 111.9 | 37.7 | -48.2
CCOC(=O)c1c(C)oc2c1c(CN1CCN(C(=O)OCC)CC1)c(O)c1ccccc12 | 4.29* | 99.7 | -37.8 | 129.5 | 156.6* | 0.4
Cc1cc(C(=O)O)ccc1N/C=C1\CCCC(C)C1=O (configuration not stated) | 3.96* | 149.6* | 31.4 | 76.8 | 148.9* | -53.5
COc1ccc2c(c1)Cc1sc(NC(=O)c3ccccc3)nc1-2 | 1.35 | 133.6* | 12.9 | 89.3 | 29.4 | -40.4
O=C(O)/C=C/c1ccc([N+](=O)[O-])o1 | 1.18 | 95.0 | 1.9 | 101.7 | -18.0 | 5.0
CC(=O)Nc1ccc2oc(-c3ccccc3)nc2c1 | 7.64* | 150.1* | 27.2 | 79.2 | 125.8 | -54.6
COC(=O)CCC(=O)COc1ccc(OC)cc1C#N | 1.62 | 130.5* | -11.6 | 112.9 | 47.1 | -33.4
O=C(N/N=C\c1ccc(-c2ccccc2[N+](=O)[O-])o1)C1COc2ccccc2O1 (configuration not stated) | 0.64 | 95.4 | -46.2 | 133.3* | 6.8 | 5.0
Cc1cc2c(ncn2C)c(NS(=O)(=O)c2ccc(Cl)cc2)c1C | 1.31 | 100.7 | 16.3 | 89.3 | -2.0 | -1.9
N#Cc1ncc(-c2ccc3c(c2)OCCOCCOCCOCCOCCO3)nc1C#N | 6.66* | 87.3 | 9.7 | 94.1 | -21.1 | 14.5
COc1ccc(C(=O)Nn2c(SCC(=O)c3ccccc3)nc3ccccc3c2=O)cc1 | 0.73 | 105.3 | 20.5 | 86.3 | 155.0* | -5.8
CC(=O)Nc1cccc(-c2nc3ccc(NC(C)=O)cc3s2)c1 | 1.8 | 140.2* | 12.1 | 91.5 | 71.0 | -42.0
CCOc1cccc2cc(-c3csc(NC(=O)CCC(=O)NCCN4CCCCC4C)n3)c(=O)oc12 (configuration not stated) | 6.82* | 144.8* | 5.0 | 106.6 | 177.9* | -50.0
C/C(CCS(=O)(=O)c1ccccc1)=N/O | 1.05 | 96.7 | 9.7 | 93.8 | -3.4 | 3.1
CCOC(=O)CSc1nc2cc3c(cc2cc1C)OCO3 | 1.37 | 101.4 | 14.8 | 89.3 | -6.2 | -3.2
O=C(/C=C/c1ccccc1)NC(=S)N1CCSCC1 | 1.12 | 100.3 | 10.6 | 96.8 | 28.2 | -2.4
SMILES | NF-kB expr up | STAT1 activator | STAT3 inh | STAT3 act | APP 5'UTR act | STAT1 blocker
O=C(Nc1ccc(-c2nc3ccccc3o2)cc1)C1CCCO1 (configuration not stated) | 4.24* | 140.0* | 43.0 | 66.8 | 233.1* | -24.4
Cc1ccc(NC(=O)c2ccccc2NS(=O)(=O)c2ccc(F)cc2)cc1S(=O)(=O)N1CCCCC1 | 0.95 | 91.3 | 33.7 | 72.1 | -14.4 | 9.9
COc1ccc(C(=O)N2CCN(c3ccccn3)CC2)cc1[N+](=O)[O-] | 1.29 | 95.7 | 7.9 | 100.6 | 0.4 | 2.6
C=CCNC(=O)c1ccc(-c2nc(-c3ccccc3)cs2)cc1 | 2.08 | 145.8* | 11.5 | 98.8 | 56.9 | -50.9
O=C1CC(SC2=NCCS2)C(=O)N1c1cccc(Cl)c1Cl (configuration not stated) | 1.03 | 97.7 | 8.5 | 103.1 | 17.2 | 1.8
Oc1ccc(/C=C/c2ccc3ccccc3n2)cc1 | 2.6 | 32.7 | 101.9* | 18.4 | 55.1 | 71.5*
CN(C)CCCNS(=O)(=O)c1ccc(Cl)s1 | 1.28 | 100.6 | 12.4 | 96.9 | 6.1 | -0.5
O=C(NCCC1=CCCCC1)Nc1ccc2nsnc2c1 | 6.44* | 133.2* | -6.5 | 107.6 | 165.0* | -37.8
Cc1ccc2[nH]c3c(NCCN4CCOCC4)ncnc3c2c1 | 0.89 | 94.9 | -2.1 | 107.4 | 9.0 | 6.0
Cc1cccc2nc(=S)n(C(=O)c3ccco3)n12 | 12* | 197.3* | -32.1 | 133.7* | 145.9* | -106.5
CCOC(=O)c1c(C)nc2c(C)cccn12 | 1.09 | 98.5 | 11.5 | 90.4 | -10.5 | -2.7
COc1cccc(-c2ncc3ccccn23)c1 | 2.67 | 134.8* | 1.4 | 100.6 | 76.0 | -32.2
Cc1ccc(N/C=C/C(=O)c2cccs2)cc1C | 6.62* | 50.3 | 65.5* | 45.8 | 169.9* | 53.5*
Cc1oc2cc(O)ccc2c(=O)c1-c1cnn(-c2ccccc2)c1 | 2.01 | 92.9 | 24.9 | 80.2 | 20.4 | 7.7
CCC(=O)Nc1ccc2c(c1)OCCO2 | 0.86 | 99.2 | -6.8 | 108.4 | 14.4 | 0.9
COc1ccc(C(C(=O)NCCC(C)C)N(CCN2CCOCC2)C(=O)Cn2nnc3ccccc32)c(OC)c1 (configuration not stated) | 0.93 | 101.3 | 2.0 | 102.8 | -2.2 | -2.8
Cc1cc(NCCCn2ccnc2)n2ncc(-c3ccc(Cl)cc3)c2n1 | 1.34 | 155.7* | -61.0 | 152.2* | 253.3* | -61.9
CC1CCc2nc(NC(=O)c3ccco3)sc2C1 (configuration not stated) | 1.78 | 61.1 | 97.1* | 22.4 | 39.3 | 42.5*
Cc1ccc(-c2nnc(Cc3ccc([N+](=O)[O-])cc3)o2)cc1 | 2.72 | 104.8 | 13.9 | 97.7 | 147.0* | -6.0
CCCCOc1ccc(C(=O)Nc2ccc(C)cc2[N+](=O)[O-])cc1 | 1.61 | 105.4 | 3.8 | 97.9 | -1.2 | -6.3
COc1cccc(CSc2nc3ccccc3[nH]2)c1 | 4* | 118.4 | 12.5 | 86.5 | 89.0 | -20.2
Cc1cccc(C(=O)NCC(=O)OCC(=O)c2cc(C)n(CC3CCCO3)c2C)c1 (configuration not stated) | 0.54 | 105.3 | -1.4 | 100.9 | 58.1 | -5.5
Cc1ccc(Nc2nc(N)c([N+](=O)[O-])c(NCc3ccco3)n2)cc1C | 1.21 | 139.1* | -1.4 | 99.1 | 50.1 | -43.9
COc1ccc(OCC(=O)c2c(O)c3ccccc3oc2=O)cc1 | 0.99 | 101.4 | 1.1 | 103.2 | -3.3 | -1.5
CC(NC(=O)c1ccc(N)cc1)c1ccccc1 (configuration not stated) | 0.94 | 104.4 | 32.5 | 77.8 | -16.9 | -4.5
Cc1nc2ccccc2nc(C)c1=NO | 1.17 | 138.0* | -8.5 | 111.2 | 52.2 | -41.5
O=C(/C=C/c1cccs1)N1CCCCC1 | 1.18 | 130.1* | 0.6 | 105.4 | 44.2 | -34.1
